In general, IC50 refers to the midpoint of a concentration-inhibition curve. A high value points to lower potency.

Activity calls are given as the source filed them. The calls are words filed in the database; no cut-off is given here.

Our source for the IC50 and inhibition values is ChEMBL document CHEMBL2016570, “Synthesis, biological evaluation, and molecular docking studies of 1,3,4-thiadiazol-2-amide derivatives as novel anticancer agents” (Bioorg Med Chem, 2012).

For one test, the system named is MCF7. As to the kind of experiment: Antiproliferative activity against human MCF7 cells after 48 hrs by MTT assay. As to conditions: MCF7, 48 h. The format is functional, cell-based. The gist of the method: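 MCF-7 cells were grown to log phase in RPMI 1640 with 10% FBS, diluted to 2 × 10⁴ cells/mL and seeded, then held 24 h at 37 °C, 5% CO₂. Compounds at pre-set concentrations went into six wells, with staurosporine as positive reference, for 48 h. MTT in PBS (2.5 mg/mL) was added, incubation ran overnight at 37 °C, and OD was read at 570 nm. Triplicate wells per concentration; assay run ≥3 times.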
(In general: Tetrazolium dyes change colour on reduction, which living cells bring about.)

The nature of test [1]: Inhibition of bovine brain FAK after 20 mins by turbidimetry. Set-up: species or system Bos taurus.
A further test has as its system B16-F10. The test can be described thus: Antiproliferative activity against mouse B16F10 cells after 48 hrs by MTT assay. The format is functional, cell-based. The following applies: B16-F10, 48 h.
Test [2] addresses Focal adhesion kinase 1 (Homo sapiens) (UniProt Q05397). As to the kind of experiment: Inhibition of FAK in human MCF7 cells at 2 to 8 uM by Western blot analysis. The format is cell-based. The gist of the method:
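After treatment, cells were PBS-washed and lysed in Tris/NaCl/PMSF/Na₃VO₄/NP-40/glycerol buffer with phosphatase and protease inhibitors, then spun at 12,000g for 5 min. Protein was measured by BCA, resolved on 10% SDS–PAGE and transferred to PVDF. Membranes were blocked in 5% nonfat milk for 2 h at room temperature, probed with primary antibodies overnight at 4 °C, then HRP secondary. Representative of three independent experiments.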
Background: A western blot detects proteins with antibodies after separation by electrophoresis.

Chain of Focal adhesion kinase 1 (Homo sapiens) (Q05397 2-1052 limits assumed): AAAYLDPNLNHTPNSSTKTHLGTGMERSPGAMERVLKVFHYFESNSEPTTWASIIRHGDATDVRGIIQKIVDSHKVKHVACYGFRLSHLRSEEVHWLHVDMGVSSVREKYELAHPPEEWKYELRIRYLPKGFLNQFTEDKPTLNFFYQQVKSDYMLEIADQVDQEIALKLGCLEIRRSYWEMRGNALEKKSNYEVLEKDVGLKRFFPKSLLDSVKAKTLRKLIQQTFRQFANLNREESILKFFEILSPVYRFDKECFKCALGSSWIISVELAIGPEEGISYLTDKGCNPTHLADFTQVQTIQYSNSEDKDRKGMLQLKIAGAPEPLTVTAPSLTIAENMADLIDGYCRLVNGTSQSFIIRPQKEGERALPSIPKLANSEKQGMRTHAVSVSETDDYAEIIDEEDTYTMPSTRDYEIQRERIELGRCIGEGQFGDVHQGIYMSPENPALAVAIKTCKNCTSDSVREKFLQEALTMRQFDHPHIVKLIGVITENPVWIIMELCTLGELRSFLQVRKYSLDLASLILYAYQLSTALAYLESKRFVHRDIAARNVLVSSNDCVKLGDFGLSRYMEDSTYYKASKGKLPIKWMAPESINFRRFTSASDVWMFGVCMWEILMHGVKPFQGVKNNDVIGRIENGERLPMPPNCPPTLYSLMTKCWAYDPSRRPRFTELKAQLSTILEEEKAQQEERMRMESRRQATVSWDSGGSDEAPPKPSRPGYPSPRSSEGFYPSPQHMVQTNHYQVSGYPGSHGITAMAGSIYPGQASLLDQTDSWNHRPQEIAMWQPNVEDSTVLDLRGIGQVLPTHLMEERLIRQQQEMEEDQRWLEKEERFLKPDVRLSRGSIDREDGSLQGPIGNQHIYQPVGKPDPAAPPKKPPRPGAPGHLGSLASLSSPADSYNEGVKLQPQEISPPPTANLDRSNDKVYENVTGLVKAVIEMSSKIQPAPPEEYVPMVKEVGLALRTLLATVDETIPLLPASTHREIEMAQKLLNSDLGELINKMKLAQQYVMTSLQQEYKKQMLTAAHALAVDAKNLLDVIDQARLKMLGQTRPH

As to `CN[C@@H]1C[C@H]2O[C@@](C)([C@@H]1OC)n1c3ccccc3c3c4c(c5c6ccccc6n2c5c31)C(=O)NC4` [STAUROSPORINE], in the test on MCF7, half-maximal inhibition (IC50) required 3.07 µM.
For the molecule `O=C(Nc1nnc(-c2ccc(F)cc2)s1)c1ccccc1`, the results for the half-inhibitory concentration (IC50) (in test [1]; in the test with MCF7; in the test with B16-F10) were 15.5 µM, 5.35 µM and 4.75 µM, respectively.
For `O=C(Nc1nnc(-c2ccccc2)s1)c1cc(Br)ccc1O` the same measures were 7.25 µM, 1.28 µM and 1.28 µM.
For `COc1ccc(-c2nnc(NC(=O)c3ccccc3)s2)cc1` the same measures were 7.71 µM, 1.55 µM and 1.58 µM.
Taken in the same sequence, the figures for `O=C(Nc1nnc(-c2ccc(Cl)cc2)s1)c1ccccc1O` were 6.79 µM, 1.02 µM and 1.15 µM.
Turning to `O=C(Nc1nnc(-c2ccc(F)cc2)s1)c1cc(Cl)ccc1O`, the values for the IC50 (in test [1]; in the test with MCF7; in the test on B16-F10) were 6.13 µM, 0.75 µM and 0.68 µM, respectively.
Taken in the same sequence, the figures for `Cc1ccc(-c2nnc(NC(=O)c3ccccc3)s2)cc1` were 11.7 µM, 3.57 µM and 3.52 µM.
`O=C(Nc1nnc(-c2ccc(F)cc2)s1)c1ccccc1O`: the concentration for half-maximal inhibition (IC50) in test [1] amounted to 7.02 µM; in the test with MCF7 it was 1.21 µM; in the test on B16-F10, 1.16 µM.
Turning to `O=C(Nc1nnc(-c2ccccc2)s1)c1ccc(Cl)cc1`, the IC50 in test [1] turned out to be 11.9 µM; with MCF7, 4.49 µM; in the test with B16-F10, 4.65 µM.
For `COc1ccc(-c2nnc(NC(=O)c3cccnc3)s2)cc1`, the figures for the half-inhibitory concentration (IC50) (in test [1]; in the test on MCF7; in the test with B16-F10) were 9.75 µM, 2.99 µM and 2.36 µM, respectively.
For `O=C(Nc1nnc(-c2ccccc2)s1)c1ccccc1O`, the half-inhibitory concentration (IC50) in test [1] was 9.36 µM; with MCF7 it was 2.76 µM; in the test with B16-F10, 2.02 µM.
For the molecule `O=C(Cc1ccccc1)Nc1nnc(-c2ccc(Br)cc2)s1`, the figures for the concentration for half-maximal inhibition (IC50) (in test [1]; in the test with MCF7; with B16-F10) were 21.5 µM, 7.52 µM and 9.06 µM, respectively.
Take `O=C(Nc1nnc(-c2ccc(Cl)cc2)s1)c1cc(Cl)ccc1O`: the IC50 in test [1] was 5.32 µM; with MCF7, 0.45 µM; in the test with B16-F10, 0.31 µM. Besides, in test [2], the inhibition result was “Active”.
With `O=C(Cc1ccccc1)Nc1nnc(-c2ccc(Cl)cc2)s1`, the values for the IC50 (in test [1]; in the test with MCF7; with B16-F10) were 19.7 µM, 6.47 µM and 8.23 µM, respectively.
As for `COc1ccc(-c2nnc(NC(=O)c3ccccc3O)s2)cc1`, the IC50 worked out at 7.47 µM in test [1], 2.17 µM in the test on MCF7 and 1.39 µM in the test with B16-F10.
As for `O=C(Nc1nnc(-c2ccccc2)s1)c1cc(Cl)ccc1O`, the 50% inhibitory concentration (IC50) worked out at 6.89 µM in test [1], 1.12 µM with MCF7 and 1.14 µM in the test with B16-F10.
`O=C(Nc1nnc(-c2ccccc2)s1)c1cccnc1`: the figures for the half-maximal inhibitory concentration (IC50) (in test [1]; in the test on MCF7; in the test with B16-F10) were 18.6 µM, 8.22 µM and 6.18 µM, respectively.
Taken in the same sequence, the figures for `O=C(Nc1nnc(-c2ccc(Cl)cc2)s1)c1ccccc1` were 12.7 µM, 4.85 µM and 4.06 µM.
Taken in the same sequence, the figures for `Cc1ccc(-c2nnc(NC(=O)c3ccccc3O)s2)cc1` were 8.54 µM, 2.36 µM and 1.97 µM.
For `O=C(Nc1nnc(-c2ccc(F)cc2)s1)c1cc(Br)ccc1O` the same measures were 6.41 µM, 0.86 µM and 1.02 µM.
In the case of `Cc1ccc(-c2nnc(NC(=O)c3cccnc3)s2)cc1`, the IC50 in test [1] amounted to 12.4 µM; with MCF7 it was 4.52 µM; with B16-F10 it was 3.88 µM.
For `Cc1ccc(C(=O)Nc2nnc(-c3ccccc3)s2)cc1` the same measures were 9.84 µM, 3.28 µM and 2.76 µM.
For `O=C(Nc1nnc(-c2ccccc2)s1)c1ccccc1` the same measures were 16.2 µM, 5.87 µM and 5.15 µM.
As to `O=C(Nc1nnc(-c2ccc(Cl)cc2)s1)c1cc(Br)ccc1O`, the half-maximal inhibitory concentration (IC50) is 5.85 µM in test [1], 0.67 µM in the test on MCF7 and 0.56 µM in the test with B16-F10.
Taken in the same sequence, the figures for `O=C(Nc1nnc(-c2ccccc2)s1)c1ccc(F)cc1` were 14 µM, 4.85 µM and 4.36 µM.
For `COc1ccc(C(=O)Nc2nnc(-c3ccccc3)s2)cc1` the same measures were 7.89 µM, 1.83 µM and 1.75 µM.
